# Data from ChEMBL document CHEMBL2434932, “Design, synthesis and biological evaluation of a novel class of potent TGR5 agonists based on a 4-phenyl pyridine scaffold” (Eur J Med Chem, 2013).
# Target: T1, G-protein coupled bile acid receptor 1 (Homo sapiens, UniProt Q8TDU6)
# T1 sequence (Q8TDU6 whole entry): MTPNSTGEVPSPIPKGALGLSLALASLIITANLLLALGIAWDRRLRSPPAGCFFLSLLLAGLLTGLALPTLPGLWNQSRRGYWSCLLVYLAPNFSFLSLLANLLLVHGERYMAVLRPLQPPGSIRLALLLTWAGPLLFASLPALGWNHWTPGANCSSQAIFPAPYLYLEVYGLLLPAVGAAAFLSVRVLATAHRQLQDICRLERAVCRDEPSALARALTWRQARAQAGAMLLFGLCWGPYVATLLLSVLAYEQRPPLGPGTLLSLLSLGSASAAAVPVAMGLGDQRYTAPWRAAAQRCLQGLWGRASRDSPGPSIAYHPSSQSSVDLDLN
# Assay: Agonist activity at human TGR5 expressed in HEK293 cells assessed CRE-induced luciferase activity after 5.5 hrs by reporter gene assay
# Type: functional, cell-based
row,EC50,SMILES
1,350 nM,O=C(c1ccccc1)N(Cc1cc(C(F)(F)F)cc(C(F)(F)F)c1)Cc1cnccc1-c1ccccc1
2,4080 nM,O=C(c1ccncc1)N(Cc1cc(C(F)(F)F)cc(C(F)(F)F)c1)Cc1cnccc1-c1ccccc1
3,120 nM,O=C(c1ccsc1)N(Cc1cc(C(F)(F)F)cc(C(F)(F)F)c1)Cc1cnccc1-c1ccccc1
4,1230 nM,CCC(c1cc(C(F)(F)F)cc(C(F)(F)F)c1)N(Cc1cnccc1-c1ccccc1)C(=O)c1ccco1 (racemic)
5,910 nM,CC(=O)N(Cc1cc(C(F)(F)F)cc(C(F)(F)F)c1)Cc1cnccc1-c1ccccc1
6,320 nM,O=C(c1ccoc1)N(Cc1cc(C(F)(F)F)cc(C(F)(F)F)c1)Cc1cnccc1-c1ccccc1
7,500 nM,O=C(c1ccco1)N(Cc1cc(C(F)(F)F)cc(C(F)(F)F)c1)Cc1cnccc1-c1ccccc1F
8,7430 nM,O=C(c1ccc(Cl)cc1)N(Cc1cc(C(F)(F)F)cc(C(F)(F)F)c1)Cc1cnccc1-c1ccccc1
9,470 nM,O=C(c1ccco1)N(Cc1cc(C(F)(F)F)cc(C(F)(F)F)c1)Cc1cnccc1-c1ccccc1

# Continued, compound first:
row,SMILES,EC50
1,CCC(NCc1cnccc1-c1ccccc1F)c1cc(C(F)(F)F)cc(C(F)(F)F)c1 (racemic),384 nM
2,CCC(=O)N(Cc1cc(C(F)(F)F)cc(C(F)(F)F)c1)Cc1cnccc1-c1ccccc1,1270 nM
3,O=C(c1ccsc1)N(Cc1cnccc1-c1ccccc1F)S(=O)(=O)c1cc(C(F)(F)F)cc(C(F)(F)F)c1,53 nM
4,O=S(=O)(NCc1c(-c2ccccc2F)ccnc1Cl)c1cc(C(F)(F)F)cc(C(F)(F)F)c1,406 nM
5,CCCN(Cc1cnccc1-c1ccccc1F)C(C#N)c1cc(C(F)(F)F)cc(C(F)(F)F)c1 (racemic),466 nM
6,O=S(=O)(NCc1cnccc1-c1c(F)cccc1F)c1cc(C(F)(F)F)cc(C(F)(F)F)c1,62 nM
7,N#CC(c1cc(C(F)(F)F)cc(C(F)(F)F)c1)N(Cc1ccco1)Cc1cnccc1-c1ccccc1F (racemic),892 nM
8,CC(NCc1cnccc1-c1ccccc1F)c1cc(C(F)(F)F)cc(C(F)(F)F)c1 (racemic),204 nM

# Target: T2, G-protein coupled bile acid receptor 1 (Mus musculus) (UniProt Q80SS6)
# T2 sequence (whole entry): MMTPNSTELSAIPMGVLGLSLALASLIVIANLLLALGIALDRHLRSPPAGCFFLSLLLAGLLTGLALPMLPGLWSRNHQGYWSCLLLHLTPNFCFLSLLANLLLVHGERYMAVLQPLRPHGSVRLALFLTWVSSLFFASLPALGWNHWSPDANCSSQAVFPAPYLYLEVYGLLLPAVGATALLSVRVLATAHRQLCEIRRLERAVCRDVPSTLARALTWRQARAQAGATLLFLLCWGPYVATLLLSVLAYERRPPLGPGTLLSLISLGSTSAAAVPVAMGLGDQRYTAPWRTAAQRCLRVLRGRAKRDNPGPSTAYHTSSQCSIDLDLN
# Assay: Agonist activity at mouse TGR5 expressed in HEK293 cells assessed CRE-induced luciferase activity after 5.5 hrs by reporter gene assay relative to control
# Type: functional, cell-based
# Set-up: concentration or dose not given beside the values
# In short: (§1)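 HEK293 cells were stably transfected with a human or mouse TGR5 expression plasmid plus a CRE-driven luciferase reporter (pGL4.29). Cells were seeded and incubated overnight in DMEM with 10% FBS at 37 °C in 5% CO2, then exposed in fresh medium to a range of test concentrations. Luciferase read-out. Max effect % was scaled from DMSO vehicle (0%) to the INT-777 reference (100%). EC50 was taken from at least two independent experiments at eight concentrations each, mean ± SD.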
row,Activity,SMILES
1,111%,O=C(c1ccsc1)N(Cc1cc(C(F)(F)F)cc(C(F)(F)F)c1)Cc1cnccc1-c1ccccc1
2,130%,O=C1COc2nccc(-c3ccccc3F)c2CN1Cc1cc(C(F)(F)F)cc(C(F)(F)F)c1
3,146%,O=C(c1ccsc1)N(Cc1cnccc1-c1ccccc1F)S(=O)(=O)c1cc(C(F)(F)F)cc(C(F)(F)F)c1
4,123%,O=S(=O)(NCc1cnccc1-c1c(F)cccc1F)c1cc(C(F)(F)F)cc(C(F)(F)F)c1
5,117%,CC(NCc1cnccc1-c1ccccc1F)c1cc(C(F)(F)F)cc(C(F)(F)F)c1 (racemic)

row,SMILES,Activity
1,CC[C@H]1[C@@H](O)[C@@H]2[C@H](C[C@H](O)[C@]3(C)[C@@H]([C@H](C)C[C@H](C)C(=O)O)CC[C@@H]23)[C@@]2(C)CC[C@@H](O)C[C@@H]12,100%

# Target: T3, G-protein coupled bile acid receptor 1 (Mus musculus, UniProt Q80SS6)
# T3 sequence (Q80SS6 whole entry): T2 sequence (whole entry)
# Assay: Agonist activity at mouse TGR5 expressed in HEK293 cells assessed CRE-induced luciferase activity after 5.5 hrs by reporter gene assay
# Type: functional, cell-based
# In short: as §1, with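 “read-out.” for “read-out. Max effect % was scaled from DMSO vehicle (0%) to the INT-777 reference (100%).”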
row,EC50,SMILES
1,230 nM,O=C(c1ccsc1)N(Cc1cc(C(F)(F)F)cc(C(F)(F)F)c1)Cc1cnccc1-c1ccccc1
2,1090 nM,O=C(c1ccsc1)N(Cc1cnccc1-c1ccccc1F)S(=O)(=O)c1cc(C(F)(F)F)cc(C(F)(F)F)c1
3,550 nM,O=S(=O)(NCc1cnccc1-c1c(F)cccc1F)c1cc(C(F)(F)F)cc(C(F)(F)F)c1
4,2040 nM,CC(NCc1cnccc1-c1ccccc1F)c1cc(C(F)(F)F)cc(C(F)(F)F)c1 (racemic)
